Assay results from article PMC3346673 (Toxicological and environmental chemistry, 2012).
Where two headings read alike, the source gives them in different places.

Key:
[1] = tested on: rats; assay: Oral up/down LD-50 determination, gavage in corn oil; type: in vivo, rat (Wistar)
Summary of the method: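 Up/down design in 3 female Wistar rats (206–208 g). Test compound was suspended in corn oil and given by gavage, three times daily to reach the top level. Testing stopped at 5 g kg−1 body weight.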

[2] = Endotoxin activity; details: 1 mg mL^−1, tested undiluted to 1:512 dilution
[3] = tested on: Salmonella typhimurium strains TA1537, TA98, TA100, and TA1535; assay: Ames test for mutagenic activity; type: cell-based; details: reversion of mutations in the histidine operon
[4] = tested on: Escherichia coli strain WP2 uvrA; assay: Ames test for mutagenic activity; type: cell-based; details: reversion of mutations in the tryptophan operon
[5] = Oxygen radical absorbance capacity; details: Trolox equivalency
[6] = Hydroxyl radical absorbance capacity; details: Trolox equivalency
[7] = Metabolic profiling with rat liver microsomes; type: in vitro ADME; details: incubation with rat liver microsomes, MS identification
Summary of the method: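 Test compound incubated with human or rat liver microsomes. Products separated by HPLC and identified by electrospray MS and MS:MS, using information-dependent acquisition on the parent ion, enhanced product ion scans, and linear ion trap scanning of trapped fragments.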

[8] = Oral absorption, plasma pharmacokinetics after oral gavage; type: in vivo, rat (Sprague-Dawley); details: for Tmax / half-life: male, Sprague-Dawley, rat, plasma, po
[9] = tested on: rats injected with HgCl2; type: in vivo, rat (Harlan Sprague-Dawley); details: for mercury concentration in feces / mercury concentration in urine: 5 day collection, mean ± SEM
Summary of the method: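 Mature male Harlan Sprague-Dawley rats (389–397 g), four groups of six, housed in pairs. HgCl2 was given sc at 4.06 mg kg−1 in saline under brief isoflurane. Test compound (42.3 mg kg−1, DMSO plus PBS) was given sc 20–30 min later. Non-recipients got saline, so each rat had two injections. Rats were weighed before treatment and before day-6 sacrifice; organs were blotted and weighed. Behaviour was recorded.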

[10] = Solubility and stability of NBMI and its Hg complex; type: physicochemical
[11] = Group 2 NBMI only, sc 42.3 mg kg^−1, mean ± St Dev
[12] = Group 4 HgCl2 (4.06 mg kg^−1 sc) + NBMI (42.3 mg kg^−1 sc), mean ± St Dev

O=C(NCCS)c1cccc(C(=O)NCCS)c1 [NBMI, N,N′-bis(2-mercaptoethyl)isophthalamide]
LD-50 ([1]; oral gavage in corn oil, female Wistar rats): > 5 g kg^−1 body weight | signs of toxicity in LD-50 study ([1]; up to 5 g NBMI kg^−1 body weight, gavaged 3 times daily): no death or other signs of toxicity with the exception of some diarrhea | endotoxin content [2]: less than one | mutagenicity, Ames analysis [3]: non-mutagenic | mutagenicity, Ames analysis [4]: non-mutagenic | ORAC score [5]: 199,000 Trolox units 100g^−1 | HORAC score [6]: 299,000 Trolox units 100g^−1 | metabolites detected [7]: only two NBMI modified structures | Tmax ([8]; 7 mg/kg): 2.3 ± 1.2 h | half-life ([8]; 7 mg/kg): 5.47 ± 1.75 h | Tmax ([8]; 35 mg/kg): 2.3 ± 1.2 h | half-life ([8]; 35 mg/kg): 5.6 ± 1.02 h | absorbance of NBMI into plasma from oral dose ([8]; oral 7 mg kg^−1, estimated against iv 1 mg kg^−1): 13 ± 5.9% | absorbance of NBMI into plasma from oral dose ([8]; oral 35 mg kg^−1, estimated against iv 1 mg kg^−1): 15 ± 3.6% | Body Mass Post Treatment [9, 11]: 374.4 ± 27.7 g | Organ Mass Brain (Post Treatment) [9, 11]: 1.85 ± 0.04 g | Organ Mass Kidney (Post Treatment) [9, 11]: 2.80 ± 0.56 g | Organ Mass Liver (Post Treatment) [9, 11]: 11.7 ± 1.8 g | clinically observed toxic effects ([9]; Group 4 Hg + NBMI versus Hg Only): exhibited no signs of discomfort | Body Mass Post Treatment [9, 12]: 356.9 ± 46.8 g | Organ Mass Brain (Post Treatment) [9, 12]: 1.88 ± 0.10 g | Organ Mass Kidney (Post Treatment) [9, 12]: 3.88 ± 0.69 g | Organ Mass Liver (Post Treatment) [9, 12]: 11.0 ± 2.1 g | mercury concentration in feces ([9]; Hg and NBMI group): 23447±4877 Ppb | mercury concentration in urine ([9]; Hg and NBMI group): 242±52.7 Ppb | mercury concentration in feces ([9]; NBMI Only group): 110±30 Ppb | mercury concentration in urine ([9]; NBMI Only group): 0.30±0.1 Ppb | effect on organ mercury levels ([9]; single sc dose of NBMI, organs 5-6 days after injection): did not reduce the mercury levels in the organs | solubility in 95% ethanol or dimethylsulfoxide (DMSO) [10]: readily dissolves | solubility in water [10]: water insoluble
